Reference: ChEMBL document CHEMBL1126989, “Synthesis and cytotoxicity of 1,6,7,8-substituted 2-(4'-substituted phenyl)-4-quinolones and related compounds: identification as antimitotic agents interacting with tubulin” (J Med Chem, 1993)
≈ marks a conversion by molar mass, not a printed value.

What was measured:
[1] = system: A549; assay: Cytotoxicity in vitro expressed as 50% reduction in cell number after a 3-day incubation, in human lung carcinoma A-549 cell line; assay type: functional, cell-based; conditions: A549, 72 h
Procedure, shortened: (§1)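 Cell lines adapted to antibiotic-free RPMI-1640 with 10% fetal calf serum; ca. 1×10^5 cells per well, overnight stabilization, then serial dilutions added, quadruplicate per concentration; medium-only controls. After 3-4 days, MTT added and incubated overnight; formazan dissolved in DMSO, absorbance at 570 nm. EC50 calculated from two data points bracketing 50% growth inhibition. Actinomycin as positive control.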

[2] = system: L1210 (1565); assay: Cytotoxicity in vitro expressed as 50% reduction in cell number after a 3-day incubation, in murine leukemia L-1210 cell line; assay type: functional, cell-based; conditions: Mus musculus, 72 h; procedure, shortened: as §1
[3] = system: KB; assay: Cytotoxicity in vitro expressed as 50% reduction in cell number after a 3-day incubation, in human epidermoid carcinoma KB cell line; assay type: functional, cell-based; conditions: 72 h; procedure, shortened: as §1
[4] = system: P388; assay: Cytotoxicity in vitro expressed as 50% reduction in cell number after a 3-day incubation, in murine leukemia P-388 cell line; assay type: functional, cell-based; conditions: Mus musculus, P388, 72 h; procedure, shortened: as §1
[5] = system: RPMI-7951; assay: Cytotoxicity in vitro expressed as 50% reduction in cell number after a 3-day incubation, in human melanoma RPMI-7951 cell line; assay type: functional, cell-based; conditions: RPMI-7951, 72 h; procedure, shortened: as §1
[6] = molecular target: Tubulin; assay: (§2) Inhibition of tubulin polymerization; assay type: functional
Procedure, shortened: (§3)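 Bovine brain tubulin 1.0 mg/mL (10 μM) with 1.0 M repurified monosodium glutamate, 1.0 mM MgCl2, 4% DMSO and drug; preincubated 15 min at 37 °C, chilled, GTP added; turbidity at 350 nm after jump from 0 to 37 °C, followed 20 min.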

[7] = system: HCT-8; assay: Cytotoxicity in vitro expressed as 50% reduction in cell number after a 3-day incubation, in human ileocecal carcinoma HCT-8 cell line; assay type: functional, cell-based; conditions: HCT-8, 72 h; procedure, shortened: as §1
[8] = molecular target: Tubulin beta chain (Bos taurus, UniProt Q6B856); assay: as §2; assay type: functional; procedure, shortened: as §3
Chain of Tubulin beta chain (Q6B856 whole entry): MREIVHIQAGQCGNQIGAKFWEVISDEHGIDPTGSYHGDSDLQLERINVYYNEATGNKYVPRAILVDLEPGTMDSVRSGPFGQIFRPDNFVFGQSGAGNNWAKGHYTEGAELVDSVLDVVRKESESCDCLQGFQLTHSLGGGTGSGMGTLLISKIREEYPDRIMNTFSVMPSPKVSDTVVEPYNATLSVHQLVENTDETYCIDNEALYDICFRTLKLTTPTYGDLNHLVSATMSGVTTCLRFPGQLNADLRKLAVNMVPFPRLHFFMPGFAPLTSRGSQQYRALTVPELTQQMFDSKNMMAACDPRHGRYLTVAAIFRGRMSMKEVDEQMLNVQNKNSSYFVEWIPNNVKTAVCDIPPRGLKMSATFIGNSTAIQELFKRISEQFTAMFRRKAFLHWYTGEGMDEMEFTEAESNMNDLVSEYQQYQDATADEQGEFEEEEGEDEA

[9] = system: COLO 205; assay: Inhibition of in vitro cell growth which reduces cell growth to 50% of level at start of experiment in colon COLO-205 cell line; assay type: functional, Homo sapiens
Procedure, shortened: (§4)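 NCI in vitro disease-oriented screen across about 60 human tumour cell lines. The value is the LC50-type level: the drug concentration that cuts cell number to 50% of the count at the start of the experiment. Values are averages of 2 assays.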

[10] = system: COLO 205; assay: Inhibition of in vitro cell growth which reduces cell growth to level at start of experiment in colon COLO-205 cell line; assay type: functional, Homo sapiens
[11] = system: HCC 2998; assay: Inhibition of in vitro cell growth which reduces cell growth to level at start of experiment in colon HCC2998 cell line; assay type: functional, Homo sapiens
[12] = system: HCC 2998; assay: Inhibition of in vitro cell growth which reduces cell growth to 50% of level at start of experiment in colon HCC2998 cell line; assay type: functional, Homo sapiens; procedure, shortened: as §4
[13] = system: HT-29; assay: Inhibition of in vitro cell growth which reduces cell growth to 50% of level at start of experiment in colon HT-29 cell line; assay type: functional, Homo sapiens; procedure, shortened: as §4
[14] = (§5) Inhibition of in vitro cell growth which reduces cell growth to 50% of level at start of experiment in colon KM-20L2 cell line; assay type: functional, Homo sapiens; procedure, shortened: as §4
[15] = (§6) Inhibition of in vitro cell growth which reduces cell growth to level at start of experiment in colon KM-20L2 cell line; assay type: functional, Homo sapiens
[16] = system: SF-539; assay: Inhibition of in vitro cell growth which reduces cell growth to level at start of experiment in CNS SF-539 cell line; assay type: functional, Homo sapiens
[17] = system: SF-539; assay: Inhibition of in vitro cell growth which reduces cell growth to 50% of level at start of experiment in CNS SF-539 cell line; assay type: functional, Homo sapiens; procedure, shortened: as §4
[18] = molecular target: T1, Tubulin (Bos taurus) (UniProt Q6B856+Q862L2+Q862F3); assay: Percentage inhibition of colchicine binding by derivatives of 2-phenyl-4-quinolone at the ratio of 10:1; assay type: protein assay; conditions: concentration not given here
[19] = molecular target: T1, Tubulin (Bos taurus); assay: Percentage inhibition of colchicine binding by derivatives of 2-phenyl-4-quinolone at the ratio of 1:1; assay type: protein assay; conditions: concentration not given here
[20] = system: HT-29; assay: Inhibition of in vitro cell growth which reduces cell growth to level at start of experiment in colon HT-29 cell line; assay type: functional, Homo sapiens
[21] = Percentage inhibition of colchicine binding(1: 1 ratio of inhibitor: colchicine); assay type: functional; conditions: concentration not given here
[22] = system: KM-20L2; assay: as §5; assay type: functional, Homo sapiens; procedure, shortened: as §4
[23] = system: KM-20L2; assay: as §6; assay type: functional, Homo sapiens
[24] = molecular target: T1, Tubulin (Bos taurus); assay: Percentage inhibition of colchicine binding(10:1 ratio of inhibitor: colchicine); assay type: protein assay; conditions: concentration not given here
[25] = molecular target: T1, Tubulin (Bos taurus); assay: Percentage inhibition of colchicine binding(1:1 ratio of inhibitor: colchicine); assay type: protein assay; conditions: concentration not given here
[26] = system: COLO 205; assay: Inhibition of in vitro cell growth which reduces cell growth to 50% of level at start of experiment in colon COLO-205 cell line (<-4 in one experiment, >-4 in other experiment); assay type: functional, Homo sapiens; procedure, shortened: as §4
[27] = system: SF-539; assay: Inhibition of in vitro cell growth which reduces cell growth to 50% of level at start of experiment in CNS SF-539 cell line(<-4 in one experiment, >-4 in other experiment); assay type: functional, Homo sapiens; procedure, shortened: as §4

| Compound | EC50 [1] [µg/mL] | EC50 [2] [µg/mL] | EC50 [3] [µg/mL] | EC50 [4] [µg/mL] | EC50 [5] [µg/mL] | EC50 [7] [µg/mL] | IC50 [8] [µM] | further results |
| --- | --- | --- | --- | --- | --- | --- | --- | --- |
| Oc1cc(-c2ccccc2)nc2ccccc12 | 0.5 (≈ 2.26 µM) | 0.06 (≈ 0.271 µM) | 0.09 (≈ 0.407 µM) | 0.08 (≈ 0.362 µM) | 0.37 (≈ 1.67 µM) | 0.8 (≈ 3.62 µM) |  | IC50 [6]: 7.3 µM |
| COc1cc([C@@H]2c3cc4c(cc3[C@H](O)[C@H]3COC(=O)[C@H]23)OCO4)cc(OC)c1OC [PODOFILOX] |  |  |  |  |  |  | 1.3 |  |
| CCCOc1cc(-c2ccccc2)nc2ccccc12 | > 10 | > 10 | 4.5 (≈ 17.1 µM) | 6.9 (≈ 26.2 µM) |  | > 10 |  |  |
| COc1ccc2c(O)cc(-c3ccccc3)nc2c1 | 0.73 (≈ 2.91 µM) | 0.57 (≈ 2.27 µM) | 0.53 (≈ 2.11 µM) | 0.67 (≈ 2.67 µM) | 0.43 (≈ 1.71 µM) | 4.86 (≈ 19.3 µM) | 4.8 |  |
| CCCCOc1cc(-c2ccccc2)nc2ccccc12 | > 10 | > 10 | 3.8 (≈ 13.7 µM) | > 10 |  | > 10 |  |  |
| Oc1cc(-c2ccccc2)nc2c(O)cccc12 | > 10 | > 10 | > 10 | > 10 | > 10 | > 10 |  |  |
| COc1cccc2c(O)cc(-c3ccccc3)nc12 | 6.77 (≈ 26.9 µM) | 7.68 (≈ 30.6 µM) | 5.05 (≈ 20.1 µM) | > 10 | > 10 | 0.55 (≈ 2.19 µM) | > 40 |  |
| Cc1ccc2nc(-c3ccccc3)cc(O)c2c1 | 0.53 (≈ 2.25 µM) | 0.72 (≈ 3.06 µM) | 0.55 (≈ 2.34 µM) | 0.49 (≈ 2.08 µM) | 0.53 (≈ 2.25 µM) | 0.9 (≈ 3.83 µM) |  |  |
| CCOc1cc(-c2ccccc2)nc2ccccc12 | > 10 | > 10 | 6.7 (≈ 26.9 µM) | 6 (≈ 24.1 µM) |  | > 10 |  |  |
| Oc1cc(-c2ccccc2)nc2ccc(F)cc12 | 0.38 (≈ 1.59 µM) | < 0.01 | < 0.01 | 0.08 (≈ 0.334 µM) | 0.53 (≈ 2.22 µM) | 1.36 (≈ 5.68 µM) | 3.3 |  |
| Oc1cc(-c2ccccc2)nc2ccc(Cl)cc12 | 0.51 (≈ 1.99 µM) | 0.5 (≈ 1.96 µM) | 0.49 (≈ 1.92 µM) | 0.84 (≈ 3.29 µM) | 0.64 (≈ 2.5 µM) | 0.7 (≈ 2.74 µM) | 3.2 | LC50 [9]: -4; TGI [10]: -5.6; TGI [11]: -5; LC50 [12]: >-5; LC50 [13]: >-4; LC50 [14]: -4; TGI [15]: -5.4; TGI [16]: -5.4; LC50 [17]: >-4; inhibition [18]: 21%; inhibition [19]: 6%; TGI [20]: -4.9 |
| CN(C)CCOc1cc(-c2ccccc2)nc2ccccc12 | > 10 | > 10 | > 4 | > 10 |  | > 10 |  |  |
| Oc1ccc2c(O)cc(-c3ccccc3)nc2c1 | 0.81 (≈ 3.41 µM) | 0.45 (≈ 1.9 µM) | 0.55 (≈ 2.32 µM) | 0.81 (≈ 3.41 µM) | 0.52 (≈ 2.19 µM) | > 10 | 3.4 |  |
| COc1ccc(/C=C\c2cc(OC)c(OC)c(OC)c2)cc1O |  |  |  |  |  |  |  | inhibition [21]: 97% |
| CS(=O)(=O)Oc1cc(-c2ccccc2)nc2ccccc12 | 6.21 (≈ 20.7 µM) | 6.04 (≈ 20.2 µM) | 2.8 (≈ 9.35 µM) | > 10 |  | 5.6 (≈ 18.7 µM) |  |  |
| Cn1c(-c2ccc(O)cc2)cc(=O)c2ccccc21 | > 10 | > 10 | > 10 | > 10 | > 10 | 5.71 (≈ 22.7 µM) |  | IC50 [6]: > 40 µM |
| Oc1cc(-c2ccccc2)nc2c(F)cccc12 | 0.61 (≈ 2.55 µM) | 0.67 (≈ 2.8 µM) | 0.53 (≈ 2.22 µM) | 0.78 (≈ 3.26 µM) | 0.38 (≈ 1.59 µM) | 0.04 (≈ 0.167 µM) | 11 |  |
| c1ccc(COc2cc(-c3ccccc3)nc3ccccc23)cc1 | > 10 | > 10 | 1.6 (≈ 5.14 µM) | > 10 |  | > 10 |  |  |
| CC(C)COc1cc(-c2ccccc2)nc2ccccc12 | > 10 | > 10 | > 4 | > 10 |  | > 10 |  |  |
| COCOc1ccc(-c2cc(=O)c3ccccc3n2C)cc1 |  | > 10 |  | > 10 |  |  |  |  |
| COc1cc(-c2ccccc2)nc2ccccc12 | > 10 | > 10 | > 10 | 4.5 (≈ 19.1 µM) |  | > 10 |  |  |
| CC(C)Oc1cc(-c2ccccc2)nc2ccccc12 | > 10 | > 10 | 4.2 (≈ 15.9 µM) | > 10 |  | > 10 |  |  |
| COc1ccc2nc(-c3ccccc3)cc(O)c2c1 | 0.19 (≈ 0.756 µM) | 0.06 (≈ 0.239 µM) | 0.08 (≈ 0.318 µM) | 0.33 (≈ 1.31 µM) | 0.36 (≈ 1.43 µM) | 1 (≈ 3.98 µM) | 2.7 | LC50 [9]: -4.4; TGI [10]: -6.1; TGI [11]: -6.2; LC50 [12]: >-4; LC50 [13]: >-4; LC50 [22]: -4.6; TGI [23]: -5.9; TGI [16]: -6.2; LC50 [17]: -4.4; inhibition [24]: 53%; inhibition [25]: 8%; TGI [20]: -6.1 |
| Oc1ccc2nc(-c3ccccc3)cc(O)c2c1 | 8.14 (≈ 34.3 µM) | 0.83 (≈ 3.5 µM) | 0.41 (≈ 1.73 µM) | 2.86 (≈ 12.1 µM) | 3.92 (≈ 16.5 µM) | 7.75 (≈ 32.7 µM) | 16 |  |
| Oc1cc(-c2ccccc2)nc2cc(F)ccc12 | 0.96 (≈ 4.01 µM) | 0.16 (≈ 0.669 µM) | < 0.1 | 0.29 (≈ 1.21 µM) | 0.37 (≈ 1.55 µM) | 3.45 (≈ 14.4 µM) | 3.7 | LC50 [26]: -4; TGI [10]: -6.1; TGI [11]: -5.6; LC50 [12]: >-4; LC50 [13]: >-4; LC50 [22]: -5.6; TGI [23]: -6.3; LC50 [27]: >-4; TGI [16]: -6; inhibition [24]: 34%; inhibition [25]: 7%; TGI [20]: -5.6 |
| Cn1c(-c2ccccc2)cc(=O)c2ccccc21 | > 10 | > 10 | > 10 | > 10 | > 10 | > 10 | > 40 |  |
| Oc1cc(-c2ccccc2)nc2cc(Cl)ccc12 | 2.89 (≈ 11.3 µM) | < 0.1 | < 0.1 | < 0.1 | < 0.1 | 0.45 (≈ 1.76 µM) |  |  |
